Test results taken from PMC3689924 (Pharmacology, 2012).
“And” between values parts separate entries of the source, which are not always exact repeats. Equal values may be shown once. “Also recorded” adds a separate entry of the source. Read-outs that look alike come from different tables or passages of the source.

Experiments:
[1] = tested on: breast cancer resistance protein (BCRP); settings: at low concentrations; cited from earlier work
[2] = Safety and tolerability of single i.v. doses of TQD in healthy volunteers; type: in vivo, human
Procedure, shortened: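 15 healthy males were given single i.v. infusions at 4, 6 or 8 mg/kg and kept on the ward under continuous observation until 24 h after infusion end. Blood pressure, heart rate and ECG were recorded repeatedly over the first 24 h. Monitoring included clinical chemistry, coagulation, haematology and adverse events. Physical examination, vital signs, AE check, and blood and urine analysis were repeated within one week.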

Pgp at the human BBB = settings: cited from earlier work
Pgp [3] = settings: 2 mg/kg dose; cited from earlier work
Pgp [4] = settings: at low concentrations; cited from earlier work
[5] = type: in vitro ADME, human; settings: for TQD concentration in plasma after storage: mean±SD of four determinations
Procedure, shortened: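 Plasma was spiked at 0.1, 0.5 and 2.0 μg/ml and split into 16 aliquots per level. Four aliquots were analysed by HPLC at once as the baseline. The rest were stored 24 h, 1 month or 3 months at RT, 4°C, −20°C or −80°C, then quantified. Results are given as mean of four determinations and percent of baseline; stability criterion was 95%.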

[6] = type: in vivo, human; settings: for t½: terminal elimination
Procedure, shortened: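 Healthy males (n=5 per dose group). Vehicle stock of 20% ethanol/80% propylene glycol, diluted to 0.6 mg/ml in 5% dextrose, infused i.v. at 375 ml/h to target dose. Heparinised blood taken pre-dose, at 25/50/75% and end of infusion, then to 1440 min. Plasma methanol-precipitated, C18 HPLC-MS, calibration 0.005–5 μg/ml, LLOQ 5 ng/ml. Cmax observed; AUC0-n, Vss, CL, t½ calculated.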

[7] = single i.v. doses up to 8 mg/kg BW
[8] = 4 mg/kg BW i.v. infusion, individual subjects 1-5
[9] = 6 mg/kg BW i.v. infusion, individual subjects 6-10
[10] = 8 mg/kg BW i.v. infusion, individual subjects 11-15

- percent of baseline ([5]; 0.1 μg/ml, 4°C, 1 month): 7.2%
- TQD concentration in plasma after storage ([5]; 0.1 μg/ml, 4°C, 1 month): 0.007 ± 0.001 µg/mL
- percent of baseline ([5]; 0.1 μg/ml, 4°C, 3 months): 3.1%
- TQD concentration in plasma after storage ([5]; 0.1 μg/ml, 4°C, 3 months): 0.003 ± 0.000 µg/mL
- percent of baseline ([5]; 0.1 μg/ml, 4°C, 24 h): 99%
- TQD concentration in plasma after storage ([5]; 0.1 μg/ml, 4°C, 24 h): 0.099 ± 0.003 µg/mL
- percent of baseline ([5]; 0.1 μg/ml, RT, 1 month): 8.6%
- TQD concentration in plasma after storage ([5]; 0.1 μg/ml, RT, 1 month): 0.008 ± 0.000 µg/mL
- percent of baseline ([5]; 0.1 μg/ml, RT, 3 months): 3.0%
- TQD concentration in plasma after storage ([5]; 0.1 μg/ml, RT, 3 months): 0.003 ± 0.000 µg/mL
- percent of baseline ([5]; 0.1 μg/ml, RT, 24 h): 100%
- TQD concentration in plasma after storage ([5]; 0.1 μg/ml, RT, 24 h): 0.10 ± 0.004 µg/mL
- percent of baseline ([5]; 0.1 μg/ml, −20°C, 1 month): 73.9%
- TQD concentration in plasma after storage ([5]; 0.1 μg/ml, −20°C, 1 month): 0.073 ± 0.005 µg/mL
- percent of baseline ([5]; 0.1 μg/ml, −20°C, 3 months): 40.8%
- TQD concentration in plasma after storage ([5]; 0.1 μg/ml, −20°C, 3 months): 0.041 ± 0.004 µg/mL
- percent of baseline ([5]; 0.1 μg/ml, −20°C, 24 h): 100%
- TQD concentration in plasma after storage ([5]; 0.1 μg/ml, −20°C, 24 h): 0.10 ± 0.002 µg/mL
- percent of baseline ([5]; 0.1 μg/ml, −80°C, 1 month): 78.1%
- TQD concentration in plasma after storage ([5]; 0.1 μg/ml, −80°C, 1 month): 0.078 ± 0.006 µg/mL
- percent of baseline ([5]; 0.1 μg/ml, −80°C, 3 months): 69.1%
- TQD concentration in plasma after storage ([5]; 0.1 μg/ml, −80°C, 3 months): 0.069 ± 0.005 µg/mL
- percent of baseline ([5]; 0.1 μg/ml, −80°C, 24 h): 98%
- TQD concentration in plasma after storage ([5]; 0.1 μg/ml, −80°C, 24 h): 0.098 ± 0.003 µg/mL
- percent of baseline ([5]; 0.5 μg/ml, 4°C, 1 month): 11.2%
- TQD concentration in plasma after storage ([5]; 0.5 μg/ml, 4°C, 1 month): 0.056 ± 0.003 µg/mL
- percent of baseline ([5]; 0.5 μg/ml, 4°C, 3 months): 3.4%
- TQD concentration in plasma after storage ([5]; 0.5 μg/ml, 4°C, 3 months): 0.017 ± 0.001 µg/mL
- percent of baseline ([5]; 0.5 μg/ml, 4°C, 24 h): 102%
- TQD concentration in plasma after storage ([5]; 0.5 μg/ml, 4°C, 24 h): 0.51 ± 0.023 µg/mL
- percent of baseline ([5]; 0.5 μg/ml, RT, 3 months): 1.7%
- TQD concentration in plasma after storage ([5]; 0.5 μg/ml, RT, 3 months): 0.008 ± 0.001 µg/mL
- percent of baseline ([5]; 0.5 μg/ml, RT, 24 h): 98%
- TQD concentration in plasma after storage ([5]; 0.5 μg/ml, RT, 24 h): 0.49 ± 0.033 µg/mL
- percent of baseline ([5]; 0.5 μg/ml, −20°C, 1 month): 77.6%
- TQD concentration in plasma after storage ([5]; 0.5 μg/ml, −20°C, 1 month): 0.38 ± 0.021 µg/mL
- percent of baseline ([5]; 0.5 μg/ml, −20°C, 3 months): 36.4%
- TQD concentration in plasma after storage ([5]; 0.5 μg/ml, −20°C, 3 months): 0.18 ± 0.014 µg/mL
- percent of baseline ([5]; 0.5 μg/ml, −20°C, 24 h): 99%
- TQD concentration in plasma after storage ([5]; 0.5 μg/ml, −20°C, 24 h): 0.49 ± 0.014 µg/mL
- percent of baseline ([5]; 0.5 μg/ml, −80°C, 1 month): 82.3%
- TQD concentration in plasma after storage ([5]; 0.5 μg/ml, −80°C, 1 month): 0.41 ± 0.030 µg/mL
- percent of baseline ([5]; 0.5 μg/ml, −80°C, 3 months): 53.9%
- TQD concentration in plasma after storage ([5]; 0.5 μg/ml, −80°C, 3 months): 0.27 ± 0.023 µg/mL
- percent of baseline ([5]; 0.5 μg/ml, −80°C, 24 h): 100%
- TQD concentration in plasma after storage ([5]; 0.5 μg/ml, −80°C, 24 h): 0.50 ± 0.025 µg/mL
- percent of baseline ([5]; 2.0 μg/ml, 4°C, 1 month): 9.5%
- TQD concentration in plasma after storage ([5]; 2.0 μg/ml, 4°C, 1 month): 0.19 ± 0.004 µg/mL
- percent of baseline ([5]; 2.0 μg/ml, 4°C, 3 months): 5.6%
- TQD concentration in plasma after storage ([5]; 2.0 μg/ml, 4°C, 3 months): 0.11 ± 0.006 µg/mL
- percent of baseline ([5]; 2.0 μg/ml, 4°C, 24 h): 98.5%
- TQD concentration in plasma after storage ([5]; 2.0 μg/ml, 4°C, 24 h): 1.97 ± 0.050 µg/mL
- percent of baseline ([5]; 2.0 μg/ml, RT, 1 month): 9.1%
- TQD concentration in plasma after storage ([5]; 2.0 μg/ml, RT, 1 month): 0.18 ± 0.003 µg/mL
- percent of baseline ([5]; 2.0 μg/ml, RT, 3 months): 2.8%
- TQD concentration in plasma after storage ([5]; 2.0 μg/ml, RT, 3 months): 0.054 ± 0.004 µg/mL
- percent of baseline ([5]; 2.0 μg/ml, RT, 24 h): 101%
- TQD concentration in plasma after storage ([5]; 2.0 μg/ml, RT, 24 h): 2.02 ± 0.081 µg/mL
- percent of baseline ([5]; 2.0 μg/ml, −20°C, 1 month): 75.8%
- TQD concentration in plasma after storage ([5]; 2.0 μg/ml, −20°C, 1 month): 1.51 ± 0.065 µg/mL
- percent of baseline ([5]; 2.0 μg/ml, −20°C, 3 months): 48.3%
- TQD concentration in plasma after storage ([5]; 2.0 μg/ml, −20°C, 3 months): 0.97 ± 0.084 µg/mL
- percent of baseline ([5]; 2.0 μg/ml, −20°C, 24 h): 99%
- TQD concentration in plasma after storage ([5]; 2.0 μg/ml, −20°C, 24 h): 1.98 ± 0.075 µg/mL
- percent of baseline ([5]; 2.0 μg/ml, −80°C, 1 month): 80.6%
- TQD concentration in plasma after storage ([5]; 2.0 μg/ml, −80°C, 1 month): 1.62 ± 0.068 µg/mL
- percent of baseline ([5]; 2.0 μg/ml, −80°C, 3 months): 61.5%
- TQD concentration in plasma after storage ([5]; 2.0 μg/ml, −80°C, 3 months): 1.23 ± 0.056 µg/mL
- percent of baseline ([5]; 2.0 μg/ml, −80°C, 24 h): 100.5%
- TQD concentration in plasma after storage ([5]; 2.0 μg/ml, −80°C, 24 h): 2.01 ± 0.064 µg/mL
- concentration dependency of degradation rate in plasma ([5]; 0.1, 0.5 and 2.0 μg/ml): No concentration dependency
- stability in plasma on storage longer than 24 h ([5]; 1 month, 3 months, even at −80°C): pronounced degradation
- stability in plasma (criterion 95%) ([5]; 24 h at RT, 4°C, −20°C and −80°C): stable
- concentration remaining relative to original values ([5]; one month at −20°C): 74-78%
- concentration remaining relative to original values ([5]; one month at −80°C): 78-82%
- concentration remaining relative to original concentration ([5]; one month of storage at RT or at 4°C): approximately 10%
- Vss [6, 8]: 530 L and 571 L and 384 L and 445 L
- tmax [6, 8]: 1.38 h and 1.45 h and 1.55 h and 1.40 h
- t½ [6, 8]: 33 h and 55 h and 30 h and 31 h
- tmax [6, 9]: 2.45 h and 1.83 h and 2.23 h
- t½ [6, 9]: 34 h and 26 h and 33 h and 16 h and 35 h
- Vss [6, 10]: 521 L and 667 L and 380 L and 616 L
- tmax [6, 10]: 2.42 h and 2.28 h and 2.70 h and 2.26 h
- t½ [6, 10]: 21 h and 25 h and 30 h and 14 h
- dose dependency of plasma exposure AUC0-n ([6]; dose range from 2 to 8 mg/kg i.v.): largely increase linearly
Compound: COc1cc2c(cc1OC)CN(CCc1ccc(NC(=O)c3cc(OC)c(OC)cc3NC(=O)c3cnc4ccccc4c3)cc1)CC2 [TQD, tariquidar]
- transport by breast cancer resistance protein (BCRP) [1]: transported
- cases of metallic taste in the mouth ([2]; 15 subjects, 4-8 mg/kg i.v.): five cases
- heart rate, blood pressure and ECG ([2]; during and after TQD administration): did not significantly change
- dose limiting toxicities ([2]; single i.v. doses 4, 6, 8 mg/kg): No dose limiting toxicities
- serious or severe AEs [2, 7]: no serious or severe AEs
- tolerability [2, 7]: generally well tolerated
- blood chemistries, complete blood count and coagulation ([2]; whole study period): No subject had any significant change
- increase in (R)-[11C]verapamil brain distribution (Pgp at the human BBB; 8 mg/kg TQD dose, healthy subjects, PET): 3 fold
- inhibition of Pgp at the human BBB (Pgp at the human BBB; 8 mg/kg TQD dose, plateau in concentration-response curve): complete inhibition
- EC50 (Pgp at the human BBB; read-out: half-maximum effect concentration (EC50) for functional inhibition of Pgp at the human BBB): 669 nM
- inhibition of Pgp-mediated rhodamine 123 efflux from CD56-positive lymphocytes (Pgp [3]): fully inhibit
- transport by Pgp (Pgp [4]): transported
- CL [6, 8]: 11.29 L/h and 7.39 L/h and 9.22 L/h and 10.11 L/h
- CL [6, 9]: 13.99 L/h and 15.15 L/h and 13.53 L/h and 11.35 L/h
- Vss [6, 9]: 645 L and 509 L and 680 L and 312 L and 559 L
- CL [6, 10]: 15.41 L/h and 16.21 L/h and 20.85 L/h and 22.15 L/h
- Cmax ([6]; 8 mg/kg BW i.v. infusion, individual subjects 11-15, plasma): 1920 ng/mL and 1050 ng/mL and 1870 ng/mL and 1660 ng/mL
- concentration of possible metabolites in plasma samples ([6]; all plasma samples, 4-8 mg/kg i.v.): below the detection limit; also recorded: could not detect any metabolites
